Measurements from ChEMBL document CHEMBL3244070, “Spiro[isobenzofuran-1(3H),4'-piperidines]. 3. Diuretic and antihypertensive properties of compounds containing a sulfur attached to nitrogen” (1978).
Active and inactive are the calls of the source. The calls are words filed in the database; no cut-off is given here.

Legend:
Rattus norvegicus [1] = assay: Diuretic activity in acute sodium loaded Wistar rat assessed as chloride level in urine at 25 mg/kg, po measured for 0 to 5 hrs post drug dosing by chloride analyzer relative to urea; format: functional
Method in brief: (§1)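 Female Wistar rats (150–200 g), fasted 16 h. Drug in 1% saline given orally at 15 mL/kg; animals kept in individual metabolic cages with water ad libitum. Urine collected 0–5 h. Each test had vehicle and urea (1000 mg/kg) groups. Na⁺ and K⁺ measured by flame photometry, Cl⁻ by chloride analyzer. Group means for volume and each ion expressed as a ratio to the urea group.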

Rattus norvegicus [2] = assay: Diuretic activity in acute sodium loaded Wistar rat assessed as sodium level in urine at 25 mg/kg, po measured for 0 to 5 hrs post drug dosing by flame photometer relative to urea; format: functional; method in brief: as §1
Mus musculus = assay: Antidepressant activity in CD-1 mouse at 25 mg/kg, ip administered 30 mins prior to tetrabenazine challenge measured after 30 mins by tetrabenazine assay; format: functional, organism-based; parameters: dose 25 mg/kg
Rattus norvegicus [3] = assay: Diuretic activity in acute sodium loaded Wistar rat assessed as urine volume at 25 mg/kg, po measured for 0 to 5 hrs post drug dosing relative to urea; format: functional; method in brief: as §1
Rattus norvegicus [4] = assay: Diuretic activity in acute sodium loaded Wistar rat assessed as sodium level in urine at 50 mg/kg, po measured for 0 to 5 hrs post drug dosing by flame photometer relative to urea; format: functional; method in brief: as §1
Rattus norvegicus [5] = assay: Diuretic activity in acute sodium loaded Wistar rat assessed as chloride level in urine at 50 mg/kg, po measured for 0 to 5 hrs post drug dosing by chloride analyzer relative to urea; format: functional; method in brief: as §1
Rattus norvegicus [6] = assay: Diuretic activity in acute sodium loaded Wistar rat assessed as potassium level in urine at 50 mg/kg, po measured for 0 to 5 hrs post drug dosing by flame photometer relative to urea; format: functional; method in brief: as §1
Rattus norvegicus [7] = assay: Antihypertensive activity in spontaneous hypertensive rat assessed as drop in systolic blood pressure at 25 mg/kg, po administered at 0 hrs on days 1, 2 and 3 measured at 2 hrs after drug dose on day 3 by indirect tail-cuff method; format: functional, Artery
Method in brief: (§2)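 Spontaneously hypertensive rats, tail-cuff (indirect) systolic pressure. Pairs of rats held in a wire basket, conditioned 20 min in a 40 °C incubator. Each reading is the mean of 3–5 determinations. Rats had 2-week training for baseline; those below 175 mmHg were excluded. Oral dosing at 0 h on days 1–3 in groups of six, read before dosing and 2 h after the day-3 dose; paired t test.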

Rattus norvegicus [8] = assay: Diuretic activity in acute sodium loaded Wistar rat assessed as urine volume at 50 mg/kg, po measured for 0 to 5 hrs post drug dosing relative to urea; format: functional; method in brief: as §1
Rattus norvegicus [9] = assay: Diuretic activity in acute sodium loaded Wistar rat assessed as potassium level in urine at 25 mg/kg, po measured for 0 to 5 hrs post drug dosing by flame photometer relative to urea; format: functional; method in brief: as §1
Rattus norvegicus [10] = assay: Antihypertensive activity in spontaneous hypertensive rat assessed as drop in systolic blood pressure at 100 mg/kg, po administered at 0 hrs on days 1, 2 and 3 measured at 2 hrs after drug dose on day 3 by indirect tail-cuff method; format: functional, Artery; method in brief: as §2
Rattus norvegicus [11] = assay: Antihypertensive activity in spontaneous hypertensive rat assessed as drop in systolic blood pressure at 50 mg/kg, po administered at 0 hrs on days 1, 2 and 3 measured at 2 hrs after drug dose on day 3 by indirect tail-cuff method; format: functional, Artery; method in brief: as §2
Rattus norvegicus [12] = assay: Antihypertensive activity in spontaneous hypertensive rat assessed as drop in systolic blood pressure at 10 mg/kg, po administered at 0 hrs on days 1, 2 and 3 measured at 2 hrs after drug dose on day 3 by indirect tail-cuff method; format: functional, Artery; method in brief: as §2
Rattus norvegicus [13] = assay: Diuretic activity in acute sodium loaded Wistar rat assessed as sodium level in urine at 5 mg/kg, po measured for 0 to 5 hrs post drug dosing by flame photometer relative to urea; format: functional; method in brief: as §1
Rattus norvegicus [14] = assay: Diuretic activity in acute sodium loaded Wistar rat assessed as urine volume at 5 mg/kg, po measured for 0 to 5 hrs post drug dosing relative to urea; format: functional; method in brief: as §1
Rattus norvegicus [15] = assay: Diuretic activity in acute sodium loaded Wistar rat assessed as urine volume at 10 mg/kg, po measured for 0 to 5 hrs post drug dosing relative to urea; format: functional; method in brief: as §1
Rattus norvegicus [16] = assay: Hypotensive activity in DOCA rat at 25 to 50 mg/kg, po; format: functional, organism-based
Rattus norvegicus [17] = assay: Diuretic activity in acute sodium loaded Wistar rat assessed as chloride level in urine at 10 mg/kg, po measured for 0 to 5 hrs post drug dosing by chloride analyzer relative to urea; format: functional; method in brief: as §1
Rattus norvegicus [18] = assay: Diuretic activity in acute sodium loaded Wistar rat assessed as urine volume at 2 mg/kg, po measured for 0 to 5 hrs post drug dosing relative to urea; format: functional; method in brief: as §1
Rattus norvegicus [19] = assay: Diuretic activity in acute sodium loaded Wistar rat assessed as sodium level in urine at 10 mg/kg, po measured for 0 to 5 hrs post drug dosing by flame photometer relative to urea; format: functional; method in brief: as §1
Canis familiaris [20] = assay: Antihypertensive activity in acute anesthetized dog at 10 mg/kg, iv; format: functional, organism-based; parameters: dose 10 mg/kg; details: Canis lupus familiaris
Canis familiaris [21] = assay: Diuretic activity in dog at 1 to 50 mg/kg, po; format: functional, organism-based; details: Canis lupus familiaris, Urine
Rattus norvegicus [22] = assay: Diuretic activity in acute sodium loaded Wistar rat assessed as potassium level in urine at 2 mg/kg, po measured for 0 to 5 hrs post drug dosing by flame photometer relative to urea; format: functional; method in brief: as §1
Rattus norvegicus [23] = assay: Diuretic activity in acute sodium loaded Wistar rat assessed as sodium level in urine at 2 mg/kg, po measured for 0 to 5 hrs post drug dosing by flame photometer relative to urea; format: functional; method in brief: as §1
Rattus norvegicus [24] = assay: Diuretic activity in acute sodium loaded Wistar rat assessed as potassium level in urine at 10 mg/kg, po measured for 0 to 5 hrs post drug dosing by flame photometer relative to urea; format: functional; method in brief: as §1
Rattus norvegicus [25] = assay: Diuretic activity in acute sodium loaded Wistar rat assessed as potassium level in urine at 5 mg/kg, po measured for 0 to 5 hrs post drug dosing by flame photometer relative to urea; format: functional; method in brief: as §1
Rattus norvegicus [26] = assay: Diuretic activity in acute sodium loaded Wistar rat assessed as chloride level in urine at 2 mg/kg, po measured for 0 to 5 hrs post drug dosing by chloride analyzer relative to urea; format: functional; method in brief: as §1
Canis familiaris [27] = assay: Diuretic activity in dog at 20 mg/kg, iv; format: functional, organism-based; parameters: dose 20 mg/kg; details: Canis lupus familiaris, Urine
Rhesus monkey = assay: Diuretic activity in rhesus monkey at 10 to 20 mg/kg, po; format: functional, organism-based; details: Macaca mulatta, Urine
Rattus norvegicus [28] = assay: Diuretic activity in acute sodium loaded Wistar rat assessed as chloride level in urine at 5 mg/kg, po measured for 0 to 5 hrs post drug dosing by chloride analyzer relative to urea; format: functional; method in brief: as §1

O=[N+]([O-])c1ccc(SN2CCC3(CC2)OC(c2ccccc2)c2ccccc23)cc1 (stereo not given)
Ratio (Rattus norvegicus [1]): 0.75 | Ratio (Rattus norvegicus [2]): 0.76 | Activity (Mus musculus): inactive | Ratio (Rattus norvegicus [3]): 0.59 | Ratio (Rattus norvegicus [4]): 2.41 | Ratio (Rattus norvegicus [5]): 2.3 | Ratio (Rattus norvegicus [6]): 1.2 | Activity (Rattus norvegicus [7]): 9 mmHg | Ratio (Rattus norvegicus [8]): 1.73 | Ratio (Rattus norvegicus [9]): 0.58

[O-][S+](c1ccccc1)N1CCC2(CC1)OC(c1ccccc1)c1ccccc12 (stereo not given)
Ratio (Rattus norvegicus [1]): 1.18 | Ratio (Rattus norvegicus [2]): 1.22 | Activity (Mus musculus): inactive | Ratio (Rattus norvegicus [3]): 0.81 | Ratio (Rattus norvegicus [4]): 2.2 | Ratio (Rattus norvegicus [6]): 1 | Ratio (Rattus norvegicus [8]): 1.74 | Activity (Rattus norvegicus [10]): 22 mmHg | Ratio (Rattus norvegicus [9]): 0.68

COc1ccc(SN2CCC3(CC2)OC(c2ccccc2)c2ccccc23)cc1 (stereo not given)
Ratio (Rattus norvegicus [2]): 0.97 | Activity (Mus musculus): inactive | Ratio (Rattus norvegicus [3]): 1.4 | Ratio (Rattus norvegicus [4]): 1.78 | Ratio (Rattus norvegicus [5]): 1.47 | Ratio (Rattus norvegicus [6]): 0.8 | Activity (Rattus norvegicus [11]): 14 mmHg | Ratio (Rattus norvegicus [8]): 1.47 | Ratio (Rattus norvegicus [9]): 0.84

NS(=O)(=O)c1cc2c(cc1Cl)N=CNS2(=O)=O [CHLOROTHIAZIDE]
Ratio (Rattus norvegicus [4]): 2.2 | Ratio (Rattus norvegicus [6]): 1.1 | Ratio (Rattus norvegicus [8]): 1.6

N=C(N)NCCN1CCCCCCC1 [GUANETHIDINE]
Activity (Rattus norvegicus [12]): 34 mmHg

O=S(=O)(c1ccccc1)N1CCC2(CC1)OC(c1ccccc1)c1ccccc12 (stereo not given)
Activity (Mus musculus): inactive | Ratio (Rattus norvegicus [4]): 0.7 | Ratio (Rattus norvegicus [5]): 0.79 | Ratio (Rattus norvegicus [6]): 0.57 | Activity (Rattus norvegicus [11]): 13 mmHg | Ratio (Rattus norvegicus [8]): 0.63

c1ccc(SN2CCC3(CC2)OC(c2ccccc2)c2ccccc23)cc1 (stereo not given)
Ratio (Rattus norvegicus [13]): 1.31 | Ratio (Rattus norvegicus [14]): 1.2 | Ratio (Rattus norvegicus [15]): 1.49 | Ratio (Rattus norvegicus [2]): 2.5 | Activity (Mus musculus): inactive | Activity (Rattus norvegicus [16]): Active | Ratio (Rattus norvegicus [17]): 1.62 | Ratio (Rattus norvegicus [3]): 2.2 | Ratio (Rattus norvegicus [18]): 1 | Ratio (Rattus norvegicus [4]): 1.83 | Ratio (Rattus norvegicus [19]): 1.69 | Activity (Canis familiaris [20]): inactive | Ratio (Rattus norvegicus [5]): 1.85 | Activity (Canis familiaris [21]): inactive | Ratio (Rattus norvegicus [6]): 0.97 | Ratio (Rattus norvegicus [22]): 0.74 | Ratio (Rattus norvegicus [23]): 1.2 | Activity (Rattus norvegicus [11]): 66 mmHg | Ratio (Rattus norvegicus [24]): 0.94 | Ratio (Rattus norvegicus [25]): 0.86 | Activity (Rattus norvegicus [7]): 44 mmHg | Ratio (Rattus norvegicus [26]): 1.19 | Ratio (Rattus norvegicus [8]): 1.71 | Activity (Canis familiaris [27]): inactive | Activity (Rhesus monkey): inactive | Ratio (Rattus norvegicus [9]): 1.2 | Ratio (Rattus norvegicus [28]): 1.43
